# Screening data: PubChem BioAssay, several laboratories
# UCH37 DUB inh – inhibitors of human deubiquitinating enzyme UCH37; inhibition, % (no concentration beside the values); hit rate 0.33% among 330,000; Q9Y5K5; purified proteasome/UCH37, Ub-AMC cleavage fluorescence;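 active = mean inhibition over replicate wells above about 20%, limit read from the data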;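 also: 0% = compound-free wells with enzyme and 100% = wells lacking proteasome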
# Target sequence (Q9Y5K5 whole entry, looked up): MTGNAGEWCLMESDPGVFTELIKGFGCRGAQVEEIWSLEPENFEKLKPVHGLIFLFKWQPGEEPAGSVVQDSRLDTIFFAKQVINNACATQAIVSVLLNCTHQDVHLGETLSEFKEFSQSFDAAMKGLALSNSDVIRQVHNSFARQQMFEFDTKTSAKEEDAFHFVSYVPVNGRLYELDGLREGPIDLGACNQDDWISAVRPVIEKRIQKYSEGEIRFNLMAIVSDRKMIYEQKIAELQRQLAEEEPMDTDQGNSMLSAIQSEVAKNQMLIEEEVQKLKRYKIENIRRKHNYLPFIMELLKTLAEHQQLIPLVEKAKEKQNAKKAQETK
#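 Schedule: 30 min plus 25 min, room temperature / Material: human UCH37 within purified proteasomes / Technique: AMC fluorescence intensity at 355/460 nm / Buffer or medium: pH 7.4 Tris-HCl (50 mM) with ovalbumin, ATP-MgCl2, DTT / Controls: wells without proteasome as full block, compound-free enzyme plus substrate as uninhibited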
# FGF22 binding – shifts melting point of recombinant human FGF22. hit rate 1.5% among 340,000. activity (Tm shift, normalised), % at 9.99 µM. recombinant FGF22 thermal shift, SYPRO orange fluorescence; percent of sucrose octasulfate shift, DMSO zero. Q9HCT0;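 active = mean Tm shift, scaled 0 neutral to 100 positive control, at about 1.3% or above, every replicate too, limit read from the data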
# NSD2 inh – blocks human histone methyltransferase NSD2; hit rate 0.54% among 310,000; O96028; NSD2 peptide methylation, AlphaScreen, 120 min; inhibition, % at 12.5 µM; in the data active = inhibition above about 50%
# SIRT5 inh – sirtuin-5 (human) deacylase inhibition; AID 652115; Purified SirT5, succinyl-peptide AMC, trypsin-coupled fluorescence; hit rate 1.1% among 330,000; Q9NXA8; inhibition, % at 15 µM; in the data active = inhibition above about 15%
# Casp6 inh – blocks human caspase-6 cleavage activity; AID 686996; hit rate 0.53% among 350,000; inhibition, % at 12.5 µM; purified caspase-6, Z-VEID-R110 cleavage fluorescence;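 active = mean inhibition across replicates at least about 35%, with every replicate also reaching that limit, limit read from the data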;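 also: 0% = median of neutral control wells and 100% = no fluorescence left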
# Target sequence (P55212 24-179 limits assumed): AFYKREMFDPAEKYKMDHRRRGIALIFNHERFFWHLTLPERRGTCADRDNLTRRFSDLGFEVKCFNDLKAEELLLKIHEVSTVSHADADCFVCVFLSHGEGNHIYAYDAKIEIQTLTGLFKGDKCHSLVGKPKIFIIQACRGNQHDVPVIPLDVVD
# Target sequence (P55212 194-293 limits assumed): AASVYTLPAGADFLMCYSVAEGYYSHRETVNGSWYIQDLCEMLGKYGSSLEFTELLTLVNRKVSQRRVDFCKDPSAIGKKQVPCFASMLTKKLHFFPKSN
# * = called active by the depositor; · = no result shown. The list is not random: actives were taken first. Their share in the collection is about 2.6%.
SMILES,UCH37 DUB inh,FGF22 binding,NSD2 inh,SIRT5 inh,Casp6 inh
CO[C@@H]1CN(C)C(=O)c2ccc(NC(C)=O)cc2OC[C@H](C)N(C(=O)c2ccccn2)C[C@@H]1C,·,0,·,4,2
C[C@@H]1CN([C@@H](C)CO)C(=O)c2cc(NC(=O)Nc3ccc4c(c3)OCO4)ccc2O[C@@H](C)CCCCO[C@H]1CN(C)CC1CCCCC1,·,1.4*,·,-3,0
COc1ccc(/C=C/C(=O)Nc2cc(F)ccc2C)cc1S(=O)(=O)N1CCOCC1,4,0,-3,18*,·
CC(C)(O)C#Cc1ccc(CN2CCN(Cc3ccsc3)C(CCO)C2)cc1 (stereo not drawn),-1,43*,1,3,-2
Cc1n[nH]c(=O)nc1NCc1ccccc1,1,·,-4,·,·
O=C(C[C@H]1CC[C@H]2[C@@H](COC[C@H](O)CN2S(=O)(=O)c2cccc(F)c2)O1)Nc1ccccc1,·,0,·,1,0
Cc1cc(C(=O)Nc2ccc3c(c2)C(=O)N(C)[C@H]2CC[C@H](CC(=O)NC4CCCC4)O[C@H]2CO3)no1,·,0,·,-3,2
Nc1c(S(=O)(=O)O)cc(NC(=O)c2ccccc2)c2c1C(=O)c1ccccc1C2=O,33*,·,·,5,9
CCOC(=O)c1cnc2ccc(OCC)cc2c1NCCCN1CCOCC1,-24,0,-2,27*,-51
Nc1c(C=C2C=CC(=O)C=C2)c(=O)nc2sc(CC(=O)N3CCOCC3)nn12,11,0,3,23*,7
Cc1cc(C)cc(C(=O)N2CCN=C2c2ccccc2)c1,3,43*,-2,-2,-4
COC(=O)c1ccc(OC(=O)/C=C/c2ccco2)cc1,2,0,5,-3,36*
CC(=O)Cc1nsc(NC(=O)c2ccc(F)cc2)n1,2,·,-3,3,-1
CC(=NNS(=O)(=O)c1ccc(C)c(C)c1)c1ccncc1,5,·,·,·,·
COC(=O)c1ccc(CNC(=O)COC(=O)c2ccccc2-c2ccccc2)cc1,2,0,2,0,59*
O=C1/C(=C\c2ccco2)CCC/C1=C\c1ccco1,-2,0,22,·,74*
Clc1ccc(C=NN2CCCCC2)cc1,5,·,·,·,·
CN1c2ccc(-c3cccc(F)c3)cc2[C@H]2[C@H](CCN2C(=O)Cc2cccnc2)[C@@H]1CO,·,0,·,0,0
Cc1ccc(C(=O)Nc2ccc(C(F)(F)F)n(C)c2=O)cc1,-17,·,-2,0,-2
O=C(Cc1ccccc1)c1c[nH]c(C(=O)NCc2ccncc2)c1,0,43*,0,1,-2
O=C(Nc1ccc(F)cc1)Nc1ccc2c(c1)[C@H]1C[C@H](CC(=O)N3CCCCC3)O[C@@H](CO)[C@H]1O2,·,0,·,·,·
CC(C)(C)CC(C)(C)SSc1n[nH]c(=S)s1,4,0,-3,0,37*
CCC(CC(C)(C)c1ccccc1)=NO,4,·,·,·,·
COc1ccc(/C=N/OC(=O)Nc2ccccc2OC)cc1,·,43*,-8,0,1
NCCCCCNC(=O)[C@@H]1C[C@@H]2C(=O)NCC(=O)N2[C@@H]1c1cccc(OCCO)c1,·,0,·,1,0
SMILES,UCH37 DUB inh,FGF22 binding,NSD2 inh,SIRT5 inh,Casp6 inh
C=CCNc1nnc(Cl)c2ccccc12,-2,0,7,26*,-1
CC1=NN(c2ccc(C)c(C)c2)C(=O)/C1=C\C=C\c1ccc([N+](=O)[O-])o1,5,43*,3,-1,47*
O=[N+]([O-])c1ccc2nc(-c3ccccc3[N+](=O)[O-])[nH]c2c1,6,0,2,1,38*
O=C(NN=C1C2CC3CC(C2)CC1C3)c1ccncc1,2,·,-4,·,·
COC(=O)c1ccccc1NC(=O)COC(=O)[C@H](C)NC(N)=O,-1,44*,-1,-1,-3
c1ccc(-c2cncnc2)cc1,-1,0,·,25*,-1
COc1ccc(CN(C)C(=O)c2ccc(Oc3ccccc3)cc2)cc1F,2,0,2,-7,3
CCCCC12CN3CC(C)(CN(C1)C3c1ccc([N+](=O)[O-])o1)C2=O (stereo not drawn),4,0,0,4,3
CS(=O)(=O)N1CCC(C(=O)NCc2ccccc2)CC1,1,44*,-5,-4,-3
CC(=O)Nc1cccc(NC(=O)Nc2ccc(F)cc2F)c1,1,0,1,-3,-2
CCNC(=O)Cn1c(=O)c2c(ncn2Cc2ccccc2)n(Cc2ccccc2)c1=O,1,0,0,-3,0
CCOc1cc(/C=N/n2cnnc2)ccc1OS(=O)(=O)c1ccc(C)cc1,·,44*,-2,-4,-2
CC(C)C#Cc1cnc2c(c1)C(=O)N([C@@H](C)CO)C[C@H](C)[C@@H](CN(C)C(=O)Cc1ccccn1)O2,·,0,·,17*,4
CCN(CC)CCNc1cc(C)c(C#N)c2nc3ccccc3n12,·,0,15,-4,0
O=C(O)/C=C/C(=O)N1Cc2cc3ccccc3nc2C1,-1,-1,0,5,54*
CCN(CC(=O)Nc1ccccc1C(F)(F)F)C(=O)c1ccc2c(=O)n3c(nc2c1)CCC3,-5,0,·,22*,-128
OC[C@H]1[C@@H](c2ccc(-c3cccnc3)cc2)[C@H]2CN(CC3CCOCC3)CCCCN21,·,0,·,-4,2
C[C@@H]1CN([C@H](C)CO)C(=O)c2c(c3ccccc3n2C)-c2ccccc2CO[C@H]1CN(C)Cc1cccc2c1OCCCO2,·,-1,·,23*,-1
COc1ccc(/C=N/NC(=O)c2ccncc2)cc1Cn1nc([N+](=O)[O-])c(Br)c1C,·,-1,-1,20*,12
COc1cccc(C(=O)NCC(=O)N/N=C/c2cccc(OC(=O)c3ccc([N+](=O)[O-])cc3)c2)c1,·,43*,-2,-2,1
C[C@H](CO)N1C[C@H](C)[C@@H](CN(C)Cc2ccccc2C(F)(F)F)OCc2ccccc2-c2ccccc2C1=O,·,-1,·,30*,2
COc1cccc(S(=O)(=O)Nc2ccc3c(c2)[C@@H]2C[C@@H](CC(=O)NC4CCCCC4)O[C@@H](CO)[C@@H]2O3)c1,·,0,·,1,-5
COc1ccc(Nc2c3c(nc4ccc(C)cc24)CCC3)cc1,7,0,7,25*,·
COc1cc(/C=C2/SC(=O)N(CC(=O)N3CCCC3)C2=O)ccc1Oc1ccc([N+](=O)[O-])cn1,6,0,3,0,1
CCC(CC)C(=O)c1c[nH]c(C(=O)NCc2ccncc2)c1,5,0,-1,2,0
COC(=O)[C@@]1(Cc2ccccc2)N=C(c2ccc(OCCCO)cc2)O[C@H]1c1ccccc1CN=[N+]=[N-],·,0,·,20*,1
